Source: PubChem BioAssay (The Scripps Research Institute Molecular Screening Center)
HTRA1 inh = blocks human HTRA1 serine peptidase; AID 504803; inhibition, % at 5.96 µM; recombinant HTRA1, FP-rhodamine activity-based probe, fluorescence polarization; 340,000 compounds, 0.5% hits; in the data active means inhibition above about 36%;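 further: 0% = enzyme with DMSO and 100% = wells lacking enzyme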
SIAE inh = human SIAE inhibition, primary screen; Q9HAT2; SIAE FP-Rh probe binding, fluorescence polarization; inhibition, % at 9.66 µM; 370,000 compounds, 0.69% hits;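 active means inhibition above a cutoff: mean of compounds within the control limits plus 3 SD of those, cut at about 17% in these data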;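 further: 0% = plate median of compound wells and 100% = probe without SIAE protein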
PRMT1 FP inh = PRMT1 (human) inhibition, primary screen | Q99873 | recombinant PRMT1, activity-based probe fluorescence polarization | inhibition, % at 2.79 µM | 370,000 compounds, 1.3% hits;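 active means inhibition above about 21% made by adding two undisclosed values, limit read from the data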
Target sequence (Q99873 whole entry, looked up): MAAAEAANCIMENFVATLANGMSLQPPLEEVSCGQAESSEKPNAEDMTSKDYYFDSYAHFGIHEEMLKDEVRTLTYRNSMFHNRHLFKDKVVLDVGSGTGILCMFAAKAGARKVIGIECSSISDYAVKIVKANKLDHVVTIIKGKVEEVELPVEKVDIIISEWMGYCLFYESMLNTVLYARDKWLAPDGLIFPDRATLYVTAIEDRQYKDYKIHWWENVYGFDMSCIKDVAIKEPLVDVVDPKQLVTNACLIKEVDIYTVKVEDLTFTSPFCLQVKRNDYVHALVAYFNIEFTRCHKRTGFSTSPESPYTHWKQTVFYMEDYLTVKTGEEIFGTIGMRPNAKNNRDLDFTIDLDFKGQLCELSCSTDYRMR
TCR-CD3 inh = blocks the human TCR-CD3 interaction; TAMRA-labeled TCR probe fluorescence, biochemical; inhibition, % at 9.4 µM; 360,000 compounds, 0.37% hits; in the data active means inhibition above about 19%;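 further: recombinant mutant TCR 2C K166C tagged with TAMRA read by polarization; 0% = receptor in buffer alone and 100% = receptor with positive control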
ABHD4 inh = inhibits mouse alpha/beta hydrolase domain 4. purified mABHD4, FP-Rh probe fluorescence polarization. AID 720543. inhibition, % at 8.92 µM. 370,000 compounds, 0.54% hits. Q8VD66;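 active means inhibition exceeding the mean over every tested compound plus 3 SD, cut at about 30% in these data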;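 further: 0% = plate median of compound wells and 100% = S159A mutant with DMSO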
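Doses – 8.92 µM, single dose · Material – wild-type mouse ABHD4 protein · Replication – single well per compound (singlicate) · Measure – percent inhibition of probe binding, normalized to plate controls · Schedule – 45 min compound pre-incubation plus 60 min probe step, 25 °C · Detection – fluorescence polarization with parallel and perpendicular emission, 525/598 nm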
PRMT1 inh conf = confirmation of human PRMT1 inhibitors; shares compounds with PRMT1 FP inh; recombinant His-PRMT1, activity-based probe fluorescence polarization; inhibition, % at 2.79 µM; 3,300 compounds, 42% hits;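 active means mean inhibition across replicates above the hit cutoff derived for the earlier primary screen, cut at about 22% in these data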
Numbers without * were called inactive; ! = not active in a repeat. Shown are actives, neighbours in structure and some others; about 2.7% of the full set was active somewhere.

Results for C=CCN=C(SCC(=O)c1ccc(Cl)cc1)c1c(O)n(C)c(=O)n(C)c1=O ?
HTRA1 inh: 7; SIAE inh: -3; PRMT1 FP inh: 29*; TCR-CD3 inh: 10; ABHD4 inh: -6; PRMT1 inh conf: 31*

What do the screens show for `OCC#CC[N+]1(CC#Cc2ccccc2)CCOCC1`?
HTRA1 inh: 2; SIAE inh: 2; PRMT1 FP inh: 0; TCR-CD3 inh: 4; ABHD4 inh: -1

What do the screens show for `CN1C(=O)C(=Cc2cn(CC#N)c3ccccc23)C(=O)N(C)C1=O`?
HTRA1 inh: -15; SIAE inh: -6; PRMT1 FP inh: 32*; TCR-CD3 inh: -5; ABHD4 inh: 3; PRMT1 inh conf: 11

How did COc1cccc(C)c1NC1=NCCO1 do in these assays?
HTRA1 inh: 2; SIAE inh: -2; PRMT1 FP inh: -5; TCR-CD3 inh: 3; ABHD4 inh: -4

How did CC/C(=N\NC(=S)Nc1ccccc1)c1c(O)[nH]c(=O)[nH]c1=O do in these assays?
HTRA1 inh: -4; SIAE inh: 2; PRMT1 FP inh: 45*; TCR-CD3 inh: -3; ABHD4 inh: 7; PRMT1 inh conf: 46*

What do the screens show for `O=P(Nc1ccccc1)(Oc1ccccc1)Oc1ccccc1`?
HTRA1 inh: -15; SIAE inh: 2; PRMT1 FP inh: 82*; TCR-CD3 inh: 5; ABHD4 inh: -6; PRMT1 inh conf: 2

Results for COc1ccc2c(c1)NP(=S)(c1ccccc1)N2C (stereo not given) ?
HTRA1 inh: 7; SIAE inh: 5; PRMT1 FP inh: 33*; TCR-CD3 inh: 2; ABHD4 inh: 11; PRMT1 inh conf: 2

What do the screens show for `CN1C(=O)C(=Cc2cn(CC(=O)N3CCCC3)c3ccccc23)C(=O)N(C)C1=O`?
HTRA1 inh: 12; SIAE inh: -7; PRMT1 FP inh: 32*; TCR-CD3 inh: -5; ABHD4 inh: 2; PRMT1 inh conf: -4

How did O=C1NC(=O)N(Cc2ccco2)C(=O)/C1=C/C=C/c1ccco1 do in these assays?
HTRA1 inh: 2; SIAE inh: -15; PRMT1 FP inh: 61*; TCR-CD3 inh: 1; ABHD4 inh: -13; PRMT1 inh conf: 13

How did Cc1ccc2cc(C=C(C#N)C#N)c(Cl)nc2c1 do in these assays?
HTRA1 inh: -12; SIAE inh: 8; PRMT1 FP inh: 52*; TCR-CD3 inh: -2; ABHD4 inh: 7; PRMT1 inh conf: 22*

How did CN1C(=O)/C(=C/C=C/c2ccco2)C(=O)NC1=S do in these assays?
HTRA1 inh: -32; SIAE inh: -75; PRMT1 FP inh: 40*; TCR-CD3 inh: -91; ABHD4 inh: -87; PRMT1 inh conf: 57*

What do the screens show for `O=C(c1cccnc1)N1Cc2ccccc2-n2nncc2C1`?
HTRA1 inh: -2; SIAE inh: 4; PRMT1 FP inh: -4; TCR-CD3 inh: 2; ABHD4 inh: -7

Results for CC(C)(C)N1C(=O)NC(=O)/C(=C\c2ccc3c(c2)CCN3CCCCl)C1=O ?
HTRA1 inh: 10; SIAE inh: -12; PRMT1 FP inh: 3; TCR-CD3 inh: -5; ABHD4 inh: 7

Results for COCCCNC(=O)c1c(N)n(Cc2ccco2)c2nc3ccccc3nc12 ?
SIAE inh: -5; PRMT1 FP inh: 20; TCR-CD3 inh: -10; ABHD4 inh: 0

How did O=C1NC(=O)C(=Cc2c(Cl)cccc2Cl)C(=O)N1 do in these assays?
HTRA1 inh: 1; SIAE inh: -1; PRMT1 FP inh: 31*; TCR-CD3 inh: -3; ABHD4 inh: -5; PRMT1 inh conf: 19

How did COc1ccc([C@@H]2C[C@H]3[C@@H](CN2)CON3C)cc1 do in these assays?
SIAE inh: -2; PRMT1 FP inh: 0; ABHD4 inh: 1

How did N/C(=N\[N+](=O)[O-])N1CCN(C(=O)Oc2ccccc2)CC1 do in these assays?
HTRA1 inh: 2; SIAE inh: -2; PRMT1 FP inh: -2; TCR-CD3 inh: -1; ABHD4 inh: 2

How did COc1ccc(P2(=O)Nc3ccccc3N2)cc1 do in these assays?
HTRA1 inh: 4; SIAE inh: 15; PRMT1 FP inh: -2; TCR-CD3 inh: 3; ABHD4 inh: 9

How did NC1CCc2cc(O)c(O)cc2C1 (stereo not given) do in these assays?
HTRA1 inh: 3; SIAE inh: 5; PRMT1 FP inh: 14; TCR-CD3 inh: -2; ABHD4 inh: 8

How did Cc1cc(OCC(=O)O)c2c3c(c(=O)oc2c1)CCCC3 do in these assays?
HTRA1 inh: 4; SIAE inh: 3; PRMT1 FP inh: -1; TCR-CD3 inh: 6; ABHD4 inh: -2

What do the screens show for `CC[C@@H](CO)NC(=O)[C@@H]1C=C2c3cccc4c3c(cn4C)C[C@H]2N(C)C1`?
HTRA1 inh: 8; SIAE inh: 15; PRMT1 FP inh: 47*!; TCR-CD3 inh: 10; ABHD4 inh: 19; PRMT1 inh conf: 6

Results for O=C1NC(=O)C(Sc2ccccc2[N+](=O)[O-])C(=O)N1 ?
HTRA1 inh: 16; SIAE inh: 6; PRMT1 FP inh: 57*; TCR-CD3 inh: 3; ABHD4 inh: 13

What do the screens show for `O=C1CC(N2CCC(n3c(=O)[nH]c4ccccc43)CC2)C(=O)N1c1ccc(F)cc1` (stereo not given)?
HTRA1 inh: -2; SIAE inh: -7; PRMT1 FP inh: 45*; TCR-CD3 inh: -4; ABHD4 inh: -7; PRMT1 inh conf: 3

Results for CCOC(=O)c1c(/N=C/c2c(O)n(-c3ccc(F)cc3)c(=S)[nH]c2=O)sc2c1CCCC2 ?
HTRA1 inh: 5; SIAE inh: -7; PRMT1 FP inh: 27*; TCR-CD3 inh: -11; ABHD4 inh: -1; PRMT1 inh conf: -8

Results for Cc1ccc(N2C(=O)NC(=O)/C(=C\C=C\c3ccco3)C2=O)cc1 ?
HTRA1 inh: 8; SIAE inh: -11; PRMT1 FP inh: 20; TCR-CD3 inh: -4; ABHD4 inh: -2

What do the screens show for `Cc1cc(N2CCCCC2)ccc1C=C1C(=O)N(C)C(=S)N(C)C1=O`?
HTRA1 inh: -7; SIAE inh: -17; PRMT1 FP inh: 29*; TCR-CD3 inh: -17; ABHD4 inh: -25; PRMT1 inh conf: 22*

Results for Cc1cc(/C=C2\C(=O)NC(=O)N(Cc3ccco3)C2=O)c(C)n1-c1ccc(O)cc1 ?
HTRA1 inh: 10; SIAE inh: -6; PRMT1 FP inh: 29*; TCR-CD3 inh: 8; ABHD4 inh: 5; PRMT1 inh conf: -5

How did O=C1CC(=O)N(c2ccccc2)C(=O)N1c1ccccc1 do in these assays?
HTRA1 inh: -19; SIAE inh: -11; PRMT1 FP inh: 0; TCR-CD3 inh: -2; ABHD4 inh: 0
